Screening results: PubChem, several laboratories
WT yeast gro inh: growth inhibition of WT yeast, mitochondrial fusion screen | mitochondrial fusion phenotypic screen, WT strain | inhibition, % at 10 µM | 190,000 compounds, 2.1% hits | AID 1362; in the data active = inhibition above about 58%; tested in S. cerevisiae
PMI act: phosphomannose isomerase (human) activation. purified human PMI, coupled resazurin fluorescence, 20 min; hits give high values; 1 = vehicle control, 0 substrate-free wells. AID 1214. activation factor at 20 µM. 190,000 compounds, 0.005% hits;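 active = activation factor of 2 or more at 20 µM, relative to plate controls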
Target sequence (P34949 whole entry, looked up): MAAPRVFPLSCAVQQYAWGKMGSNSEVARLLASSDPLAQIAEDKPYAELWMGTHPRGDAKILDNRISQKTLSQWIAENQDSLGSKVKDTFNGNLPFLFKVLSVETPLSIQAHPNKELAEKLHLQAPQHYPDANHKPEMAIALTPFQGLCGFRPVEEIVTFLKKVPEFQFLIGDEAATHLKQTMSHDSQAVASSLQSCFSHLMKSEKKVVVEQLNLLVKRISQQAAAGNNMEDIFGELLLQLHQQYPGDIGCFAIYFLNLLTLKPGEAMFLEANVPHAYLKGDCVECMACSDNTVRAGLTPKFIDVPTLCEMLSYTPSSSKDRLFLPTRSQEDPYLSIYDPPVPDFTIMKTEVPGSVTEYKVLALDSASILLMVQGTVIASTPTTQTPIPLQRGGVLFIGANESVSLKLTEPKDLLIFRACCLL
m-calpain inh: calpain II (pig) inhibition; purified calpain II, fluorogenic peptide substrate, 30 min; inhibition, % at 16 µM; 220,000 compounds, 0.37% hits;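 active = inhibition above about 50%, limit read from the data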
Rad51 HR inh: Rad51 (human) homologous recombination inhibition. Q06609. hRad51 DNA strand exchange, fluorescence dequenching. inhibition, % at 10 µM. 200,000 compounds, 0.085% hits;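 active = inhibition above 40% at the single screening dose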
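material = hRad51 filaments on single-stranded DNA | timing = filaments 15 min 37 °C, then compound 30 min | signal = FRET fluorescence dequenching, excitation 485 nm, emission 520 nm | benchmarks = control wells and blank wells on each plate | evaluation = percent inhibition relative to plate controls and blanks | compound = 10 µM final, single point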
PMI act hi M6P: increases human PMI activity with near-saturating mannose 6-phosphate; AID 1216; P34949; activation factor at 20 µM; coupled PMI enzyme assay, resazurin fluorescence, 20 min; hits give high values; 1 = untreated enzyme, 0 = substrate-free blank; 190,000 compounds, 0.34% hits;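 active = activation factor of 2 or more at 20 µM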
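Test system: human phosphomannose isomerase with PGI, G6PDH, diaphorase coupling enzymes; Amount: PMI at 15 ng/mL final; Reagent: Mannose-6-phosphate 1.0 mM (near-saturating) plus 0.22 mM NADP+; Timing: 20 min, room temperature; Technique: resorufin fluorescence at Ex 544/Em 590 nm; Dosing: 20 µM single dose.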
L major viab: Leishmania major promastigote growth inhibition; Leishmania major promastigotes, resazurin fluorescence viability; inhibition, % at 10 µM; 200,000 compounds, 9% hits; AID 1063; in the data active = inhibition above about 50%;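 also: promastigotes grown with compound for 44 hours at 28 °C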
Numbers stand for hits; . = inactive; / = no result given. Most compounds without a hit are left out; they make up all but 9.8% or so of the library.

SMILES	WT yeast gro inh	PMI act	m-calpain inh	Rad51 HR inh	PMI act hi M6P	L major viab
Cc1ccc(-c2c(C)sc3ncn(CC(=O)N4CCOCC4)c(=O)c23)cc1C	/	/	.	.	/	/
O=C1/C(=C/c2ccncc2)SC(=S)N1C1CCS(=O)(=O)C1 (stereo not drawn)	.	.	.	.	.	100
COc1ccnc(-n2cccc2/C=N/O)c1C#N	.	.	.	/	.	.
c1ccc(-c2nc(-c3cccnc3)n[nH]2)cc1	.	.	.	.	.	.
COC(=O)c1c(C(=O)OC)c(C)n(Cc2ccco2)c1C	.	.	.	.	.	.
C/C(CCc1ccc2c(c1)OCO2)=N\N=C1\NC(=O)CC(C(=O)Nc2ccccc2F)S1 (stereo not drawn)	.	.	.	.	.	.
CCc1cc2c(C)cc(=O)oc2cc1OC(=O)C1CCCN1C(=O)OC(C)(C)C (stereo not drawn)	.	.	.	.	.	89
OC(CNCCc1ccccc1)COc1ccc(OCC(O)CNCCc2ccccc2)cc1 (stereo not drawn)	/	/	.	.	/	/
Cc1ccc2c(c1)C(c1ccncc1)=NNC(c1ccccc1)=N2	.	.	.	.	.	.
CC1=CC(C)(C)NC(=S)N1c1ccc(C)cc1	.	.	.	.	.	.
COc1ccc(OC)c(-c2cc(C3CCN(c4ncccc4[N+](=O)[O-])CC3)[nH]n2)c1	.	.	.	.	.	.
Nc1cc(=O)[nH]n1C1CCCCC1	.	.	.	.	.	.
Cc1ccccc1N(C(=O)Cc1c[nH]c2ccccc12)C(C(=O)NC1CCCCC1)c1ccco1 (stereo not drawn)	.	.	.	.	.	.
CCOC(=O)c1cc(NC(=O)c2ccccc2)c(=O)oc1C(F)(F)F	.	.	.	.	2.2	.
CCC(C)NC(=O)c1cc(Sc2nnc(C)s2)nc2ccccc12 (stereo not drawn)	.	.	.	.	.	.
Cc1ccc(/C=N/Nc2ccc3ccccc3n2)o1	.	.	.	.	.	63
COc1ccccc1N1CCN(C(=O)CSc2ccccc2)CC1	.	.	.	.	.	.
CCc1nc2n(n1)C(O)c1cc([N+](=O)[O-])ccc1S2 (stereo not drawn)	/	/	.	.	/	/
O=C(CSCc1nc2ccccc2[nH]1)Nc1ccc(Oc2ccccc2)cc1	.	.	.	.	.	64.4
CC(C)N1CCC(N2CCN(Cc3cnc(-c4ccccc4)s3)CC2CCO)CC1 (stereo not drawn)	.	.	.	/	.	.
CCCCCn1c(=NC(=O)c2ccco2)c(C(=O)OCC)cc2c(=O)n3ccccc3nc21	.	.	.	/	.	.
O=c1[nH]c2ccccc2nc1C(Nc1ccccc1)c1ccccc1 (stereo not drawn)	/	/	.	.	/	/
Cc1sc(NC(=O)CCl)c(C(=O)c2ccccc2)c1C	.	.	.	.	.	101
Cc1cc(Cl)ccc1OCC(=O)Nc1nc(-c2cccnc2)cs1	/	/	.	.	/	/
CC(=O)Nc1ccc(C(C#N)c2ccccc2)cc1 (stereo not drawn)	.	.	.	.	.	.
SMILES	WT yeast gro inh	PMI act	m-calpain inh	Rad51 HR inh	PMI act hi M6P	L major viab
CCN(CC)S(=O)(=O)c1cccc(C(=O)Nc2sc3c(c2C(N)=O)CCCC3)c1	73	.	.	.	.	.
CC(C)(C)c1cc(-c2n[nH]c(=S)n2-c2ccc(Cl)cc2)n[nH]1	/	/	.	/	/	/
COc1ccc(Nc2nc(=O)c3cc([N+](=O)[O-])ccc3s2)cc1	/	/	60.2	.	/	/
CC(C)CC(C(=O)NC(C)(C)C)N(CC1CCCO1)C(=O)c1snc(C(N)=O)c1N (stereo not drawn)	.	/	.	.	/	.
COc1ccc(Cn2c(-c3ccc(C)cc3)c[n+]3ccccc23)cc1	60	.	.	.	.	100
CCOC(=O)c1ccc(NC(=S)N(CCCN2CCCC(C)C2)Cc2ccco2)cc1 (stereo not drawn)	.	.	.	.	.	99
Cc1ccc(C)c(N2CCN(C(=O)c3ccc(CS(=O)(=O)c4ccccc4C)o3)CC2)c1	.	.	.	.	.	.
Cc1cccc(-c2ncc(CN3CCCC(CO)(Cc4cccc(Cl)c4)C3)cn2)c1 (stereo not drawn)	63	.	.	.	.	.
CC(C)(C)c1ccc(C(CC(=O)O)NC(=O)c2ccccc2F)cc1 (stereo not drawn)	.	.	.	/	.	.
CCCC(=O)Nc1cc(-c2nc3ncccc3o2)ccc1C	.	.	.	.	.	89
Nc1ccc2oc(-c3ccccc3Cl)cc(=O)c2c1O	.	.	.	.	.	.
Cc1ccc(C(=O)N/C(=C\c2ccc(-c3cccc([N+](=O)[O-])c3)o2)C(=O)NC(C)(C)C)cc1	.	.	.	.	.	.
Cc1ccc(NC(=S)N/N=C/c2cccn2Cc2ccccc2F)cc1	/	/	.	.	/	/
CCOC(=O)c1c(-c2ccc(C)cc2)csc1NC(=O)CCN1CC(C)OC(C)C1 (stereo not drawn)	.	.	.	.	.	98
O=C(NCC1(N2CCOCC2)CCCCC1)c1cccc(S(=O)(=O)N2CCc3ccccc3C2)c1	.	.	.	.	.	64
O=C(/C=C/c1cccc2ccccc12)c1ccncc1	.	.	.	.	.	100.4
Clc1nc(Cl)nc(NCCC2=CCCCC2)n1	.	.	.	.	.	.
CC(C)(C)NC(=O)Cn1c(=O)oc2cc(S(=O)(=O)N3CCc4ccccc43)ccc21	.	.	.	.	.	98
Cc1cccc(OCCOCCN2CCNCC2)c1C	.	.	.	.	.	.
Cn1c2c(c(=O)n(C)c1=O)NC1(N2)C(=O)Nc2ccccc21 (stereo not drawn)	/	/	.	.	/	/
Cc1ccc(-n2nnnc2CN2CCCCC2)cc1	.	.	.	/	.	.
CN1CCc2nc(NC(=O)COc3ccc(C#N)cc3)sc2C1	.	.	.	.	.	.
COCCCNC(=O)CCCn1c(=O)c2ccccc2n(Cc2cccc([N+](=O)[O-])c2)c1=O	.	.	.	.	.	.
NC(=S)N/N=C/c1ccccc1OCCSc1ccc(Cl)cc1	64.3	.	.	.	.	100.3
O=C(COC(=O)c1ccc([N+](=O)[O-])s1)NC(=O)NCc1ccccc1	.	.	.	.	.	93
CCOC(=O)C1=C(c2ccccc2)NC(=S)NC1c1ccc(Cl)c([N+](=O)[O-])c1 (stereo not drawn)	.	.	.	.	.	57.8
CC(C)Cn1c2c(c(=O)[nH]c1=O)C(C(F)(F)F)(C(F)(F)F)N=C(CCC1CCCCC1)N2	.	.	.	.	.	80
CCc1nnc(N2C(=O)c3ccccc3C2(O)c2ccccc2)s1 (stereo not drawn)	/	/	.	.	/	/
COc1ccc(Nc2cnn(-c3nc4ccccc4s3)c(=O)c2Cl)cc1	.	.	.	.	.	51
C(=C\c1ccccc1)/CSc1nnc(-c2ccccc2)n1Cc1ccco1	.	.	.	.	.	85
